Source: PubChem BioAssay
Hits are enriched below; roughly 3.7% of the tested compounds scored in any of these assays.
KCNQ1 pot – potentiators or activators of human KCNQ1 potassium channel; P51787; CHO-K1 KCNQ1, thallium flux FluxOR fluorescence; hits give high values; B-score at 10 µM; 0.35% of 310,000 active;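 active = fluorescence ratio B-score, a plate-corrected score, at least three library SD, with initial intensity B-score within 5 SD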
Target sequence (P51787 whole entry, looked up): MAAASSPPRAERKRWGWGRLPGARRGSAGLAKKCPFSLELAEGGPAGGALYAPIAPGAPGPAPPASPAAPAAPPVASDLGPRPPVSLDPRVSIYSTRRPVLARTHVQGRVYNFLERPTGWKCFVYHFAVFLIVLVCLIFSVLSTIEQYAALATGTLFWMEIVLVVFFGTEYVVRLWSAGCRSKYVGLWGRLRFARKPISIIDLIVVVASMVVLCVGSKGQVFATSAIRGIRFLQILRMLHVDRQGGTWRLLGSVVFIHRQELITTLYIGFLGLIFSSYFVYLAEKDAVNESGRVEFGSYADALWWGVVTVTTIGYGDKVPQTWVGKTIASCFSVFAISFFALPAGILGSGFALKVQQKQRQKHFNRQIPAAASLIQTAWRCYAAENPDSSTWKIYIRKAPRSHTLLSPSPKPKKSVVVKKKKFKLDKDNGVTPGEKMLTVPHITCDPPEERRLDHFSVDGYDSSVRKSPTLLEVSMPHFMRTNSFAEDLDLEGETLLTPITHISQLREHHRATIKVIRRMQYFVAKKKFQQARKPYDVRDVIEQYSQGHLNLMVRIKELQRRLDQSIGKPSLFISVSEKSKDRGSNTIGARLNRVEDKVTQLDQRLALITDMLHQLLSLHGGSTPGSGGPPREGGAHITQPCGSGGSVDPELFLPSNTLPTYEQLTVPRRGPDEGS
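Doses: Single concentration per compound, DMSO matched to controls | Test system: KCNQ1-transfected CHO-K1 cells | Timing: 90 min dye loading and 20 min compound exposure, both at room temperature | Measured by: Kinetic FluxOR thallium fluorescence, 10-s 1-Hz baseline, 110-s post-stimulus read | Medium: Assay buffer with matched DMSO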
KCNQ1 block – human KCNQ1 channel inhibition; P51787; CHO-K1 KCNQ1, FluxOR thallium flux fluorescence; hits give high values; B-score at 10 µM; 1.3% of 310,000 active;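 active = compounds whose thallium flux B-score, printed positive for inhibition, exceeds three library SD while starting fluorescence stays within three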;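 also: channel opened by potassium depolarization with thallium stimulus after 20 min compound exposure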
KCNK9 block – human KCNK9 channel inhibition. Q9NPC2. HEK293 KCNK9, FluxOR thallium flux fluorescence; hits give low values. B-score at 10 µM. 1.2% of 310,000 active. AID 488922;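 active = ratio B-score over 3 SD below the library mean, with starting fluorescence within 5 SD of its mean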;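 also: negative B-score means less thallium flux so channel inhibition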
Kir21 block – inhibitors of mouse Kir2.1 inward-rectifier potassium channel; HEK293-Kir2.1, FluxOR thallium flux fluorescence; hits give low values; B-score at 10 µM; 0.85% of 310,000 active; AID 1672;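 active = fluorescence ratio B-score at or below minus 3 SD of library scores, with starting-brightness B-score within 2 SD, cut at about -4.2 in these data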;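 also: channel flux triggered by added potassium and thallium sulfate stimulus; B-score of peak minus minimum fluorescence over baseline after thallium stimulus; more negative B-score means stronger Kir2.1 block with less thallium influx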
KCNK3 inh – human KCNK3 channel inhibition, primary screen; O14649; CHO-KCNK3 thallium flux, FluxOR fluorescence; hits give low values; B-score at 10 µM; 0.84% of 340,000 active; AID 602410;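 active = B-score under library mean minus 4 SD, starting fluorescence ratio at most library mean plus 5 SD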;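 also: more negative B-score means stronger inhibition of thallium flux through KCNK3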
hERG protect – shields human hERG channel from block by proarrhythmic agents; AID 1511; CHO-hERG, FluxOR thallium flux, dofetilide IC70 present; Q12809; activation (rescue from dofetilide block), less the hit threshold, % at 10 µM; 0.51% of 310,000 active;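 active = activation above the mean of controls blocked by dofetilide plus 5 SD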;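 also: thallium influx through hERG after potassium depolarization seen as dye fluorescence rise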
An asterisk follows results filed as active; i = inactive; . = not tested or not shown.

SMILES	KCNQ1 pot	KCNQ1 block	KCNK9 block	Kir21 block	KCNK3 inh	hERG protect
Cc1cc2nc(N)sc2cc1[N+](=O)[O-]	i	i	i	1.69	i	5.0*
CN1CCN(S(=O)(=O)c2csc(C(N)=O)c2)CC1	i	i	i	0	i	-9.9
O=C(Nc1cccc2cccnc12)c1ccc(Cl)cc1Cl	i	i	i	0.06	i	-2.3
COc1ccc([C@H]2/C=C\CN(S(=O)(=O)c3ccc4ccccc4c3)[C@@H](C)C(=O)N2Cc2ccc(F)cc2)cc1	i	i	-7.76*	-0.01	i	-18.3
Cc1cccn2c(/C=N/OCc3ccc(F)cc3)c(-c3ccc(Cl)cc3)nc12	i	i	-7.77*	-0.57	i	-10.9
CCN(CC(=O)Nc1c(F)cccc1F)C(=O)C1CC1C (configuration not stated)	i	i	i	0.05	i	-5.6
O=C(COC(=O)c1ccc(Cl)nc1)Nc1cc(S(=O)(=O)N2CCOCC2)ccc1Cl	.	.	.	.	i	.
COCCOC(=O)C1=C(C)N=C2SCCC(=O)N2C1c1ccc(C(=O)OC)cc1 (configuration not stated)	i	i	i	1.12	i	-2.8
CC(=O)Nc1ccc(NC(=O)C(C)OC(=O)CNC(=O)c2ccc(-c3ccccc3)cc2)cc1 (configuration not stated)	i	i	i	-0.79	i	-20.4
Oc1c(Cl)cc(Cl)cc1/C=N/c1nccs1	9*	i	i	0.26	i	-6.2
Cc1ccc(CN2CC(C(=O)N3CC(C)CC(C)C3)CC2=O)cc1 (configuration not stated)	i	i	i	0.35	i	-4.9
C=CCC(O)(CC=C)CNC(=O)C1CCC(=O)N(CCCc2ccccc2)C1 (configuration not stated)	i	i	i	-0.22	i	6.7*
Cc1c(C(=O)Nc2ccc(F)c(F)c2)oc2ccc(S(=O)(=O)N3CCCCC3)cc12	i	i	i	0.59	-10.1*	-4.2
Cc1oc(-c2ccc(Cl)cc2)nc1CN1CCC(C(=O)NCCCN2CCOCC2)CC1	i	i	i	-4.57*	i	-6.5
Cc1ccc2[nH]c(O)c(N=NC(N)=S)c2c1	i	i	i	-0.08	i	-8.4
Cc1ccc2cc(/C=C3\N=C(c4ccccc4)OC3=O)c(N3CCOCC3)nc2c1	i	8*	i	-0.85	.	-35.7
O=C(COC(=O)c1cccnc1Cl)Nc1ccc2c(c1)OCCO2	i	i	i	1.63	i	37.3*
COc1cc(CNC(=O)c2cnc(C)cn2)cc(OC)c1	i	i	i	0.09	i	-2.2
COc1ccc(S(=O)(=O)Cc2ccc(C(=O)N3CCN(c4cc(Cl)ccc4C)CC3)o2)cc1	i	6*	i	-0.33	i	-5.1
COC(=O)CN(c1nc(C)c(Br)c(OC)n1)S(=O)(=O)c1ccccc1	i	i	i	-5.45*	i	-9.0
COc1ccc([N+](=O)[O-])cc1N(CC(O)CN(CC(C)C)CC(C)C)S(=O)(=O)c1ccccc1 (configuration not stated)	i	i	-6.72*	0.16	i	-7.7
Cc1nnc(C)c2c(C)n(C(c3ccccc3)c3ccccc3)c(C)c12	i	i	i	-4.51*	i	-21.5
CC(C)c1ccc(C2(C)NC(=O)N(CC(=O)NCC3COc4ccccc4O3)C2=O)cc1 (configuration not stated)	.	.	.	.	i	.
Cc1cc(C(=O)OCC(=O)Nc2nc(-c3ccccc3)cs2)c(C)o1	i	i	i	-2.59	i	-4.1
CCOC(=O)c1cc(NC(=O)c2cccs2)ccc1N1CCOCC1	i	i	i	-0.08	i	4.7*
SMILES	KCNQ1 pot	KCNQ1 block	KCNK9 block	Kir21 block	KCNK3 inh	hERG protect
CC(C)c1ccc2c(c1)C(N1CCNCC1)Cc1ccc(F)cc1S2 (configuration not stated)	i	i	i	-5.22*	i	-30.4
NC(=NC(=O)c1cccc(C(F)(F)F)c1)c1ccc(C(F)(F)F)cn1	i	i	-7.02*	-0.34	i	-9.7
CN(Cc1ccc(N(C)C)cc1)C(=O)c1cc2ccccc2o1	i	i	i	0.41	i	-6.3
CCN1C(=O)c2ccc(C(=O)Nc3cccc(C(=O)O)c3)cc2C1=O	i	i	i	-1	i	-3.9
N#Cc1ccc[n+](CC(=O)c2ccc(NC(=O)c3ccccc3)cc2)c1	i	i	i	-0.42	i	-9.0
O=C(CCN1CCc2ccccc2CC1)c1ccc2c(c1)OCCO2	10*	i	i	-0.84	i	-31.1
c1ccc(-c2csc(N3CCN(c4ccccn4)CC3)n2)cc1	i	i	-6.66*	1.47	i	-0.9
COc1ccccc1OCCCOc1ccc(C)cc1Br	i	i	i	0.03	i	-4.7
Cc1cc(NC(=O)Nc2cccc(C(F)(F)F)c2)n(C)n1	i	6*	i	2	i	-8.4
COc1ccc2nc(NCCO)[nH]c2c1	i	i	i	-0.07	i	1.1
COc1ccc(Cn2nnnc2C(c2ccccc2Cl)N2CCN(C3CCCC3)CC2)cc1 (configuration not stated)	i	i	i	-5.1*	i	-10.8
O=[N+]([O-])c1ccccc1OCC(O)CN1CCN(CC(O)COc2ccccc2[N+](=O)[O-])CC1 (configuration not stated)	i	11*	i	-0.43	i	-3.7
Cc1ccc(N=c2ssnc2Cl)cc1	i	i	i	0.09	i	-13.8
CC(C)Oc1cccc(C(=O)C2CCCN(C(=O)CCc3cnn(C)c3)C2)c1 (configuration not stated)	i	i	i	0.21	i	-7.2
N#C/C(=C(/O)CCl)c1nc2c(s1)CCc1ccccc1-2	i	6*	i	0	i	-15.5
CC(C)(C)c1cc(OS(C)(=O)=O)ccc1O	i	i	i	1	i	-3.7
COC(=O)c1ccccc1NC(=O)c1cn(-c2ccc(C)c(C)c2)c(=O)c2ccccc12	i	8*	i	-1.56	i	-5.2
COc1cc(C)c(C(=O)Oc2cc(C)c(C(=O)O)c(O)c2C)c(O)c1C(=O)O	i	i	i	-1.13	i	-3.2
CCOC(=O)CSc1ccc(S(=O)(=O)N(C)C2CCCCC2)cc1[N+](=O)[O-]	i	i	i	-0.15	-10.3*	-3.9
CCCCCCCCNC(C)C(O)c1ccc(SC(C)C)cc1 (configuration not stated)	i	6*	i	-2.92	i	-24.9
Cc1ccc(NC(=O)Cc2nc(CN(C)CC(=O)Nc3ccc(C)cc3)cs2)cc1	.	.	.	.	i	.
